Assay outcomes as filed in PubChem BioAssay.
Only some compounds are listed: those with a hit (about 1% of all), similar ones and a draw of the others.
FXN GAA850 act = FXN promoter activators, primary screen, cell-based, luciferase luminescence, HEK293 lucGAA850. 360,000 compounds, 0.56% hits. activation, % at 6 µM. HEK293 lucGAA850 FXN promoter luciferase reporter, 24 h; percent of 10 µM SAHA response;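 active = activation above the average of all compounds screened plus 3 SD, cutoff fixed separately per campaign, cut at about 7.5% in these data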
CaV13 FRET inh = Primary screen for inhibitors of IQ motif and Ca2+-dependent inactivation inhibitor domain binding in CACNA1D, Förster resonance energy transfer in living cells, …; HEK cells, CFP/YFP FRET ICDI-IQ, plate reader, 10 min; percent FRET-ratio fall versus neutral wells; inhibition, % at 12.3 µM; 340,000 compounds, 0.098% hits; AID 743397;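 active = mean replicate inhibition of at least 30% and at least 1% of replicates passing that level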
Xi reactivation = activators of inactive X chromosome reactivation, primary screen, imaging, XiGFP fibroblasts, GFP high-content imaging, set 2; XiGFP mouse fibroblasts, % GFP-positive cells imaging, 3 d; cells co-treated with 5-aza-dC sensitizer; scaled so ellipticine positive control = 100%; activation, % at 7.58 µM; 360,000 compounds, 0.055% hits; AID 743238, 2013;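 active = mean normalized replicate activation at least 10% and every replicate at or above 10%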
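Material: XiGFP fibroblasts, SV40-immortalized. Buffer or medium: DMEM plus 5-aza-dC sensitizer. Compound: single concentration per compound, delivered by pin transfer. Times: 3 days compound exposure. Controls: ellipticine 6 µM.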
GSIS activator = GLuc luminescence reporter in INS-1E cells, primary screen for activators of glucose-dependent secretion of insulin; INS-1E GLuc reporter insulin secretion, 2-3 h; 370,000 compounds, 0.61% hits; AID 743287, 2014; activation, % at 16.6 µM;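 active = lowest replicate activation of at least 40%, so every replicate reaches that level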
GAA30 FXN cntr = GAA30 FXN promoter activators, confirmation, counter-screen for GAA850 frataxin promoter activator project, cell-based, luminescence, HEK293, lucGAA30, triplicate | shares compounds with FXN GAA850 act | HEK293 lucGAA30 FXN promoter luciferase, 24 h; DMSO = 0%, 5 µM ipriflavone = 100% | activation, % at 6 µM | 1,900 compounds, 66% hits;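 active = mean activation above the mean of solvent-only control wells plus 3 SD, cut at about 22% in these data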;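 also: counterscreen of GAA850 promoter hits where activity marks nonselective or luminescence artifacts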
GAA850 confirm = FXN GAA850 promoter activators in reporter cells, confirmation, cell-based, luminescence, HEK293 lucGAA850, triplicate; HEK293 lucGAA850 FXN promoter luciferase reporter, 24 h; 100% = activation by SAHA; activation, % at 6 µM; 1,900 compounds, 86% hits; shares compounds with FXN GAA850 act; AID 588351, 2011;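 active = mean activation above a set limit taken from the primary screen, cut at about 8% in these data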
Numbers stand for hits; i = inactive; nt = no result given.

SMILES	FXN GAA850 act	CaV13 FRET inh	Xi reactivation	GSIS activator	GAA30 FXN cntr	GAA850 confirm
Cc1ccc(/C=C/c2nc3ccccc3[nH]2)o1	8.9	i	i	i	114	38
Cn1c2ccccc2c(=O)c2ccc(C#CC3(N)CCCCC3)cc21	10	i	i	i	49	46
C[C@H]1CN([C@@H](C)CO)S(=O)(=O)c2ccc(C3=CCCCC3)cc2O[C@H]1CN(C)C(=O)C1CC1	nt	nt	i	i	nt	nt
COc1cccc(C(=O)OC2CCCN(C)C2)c1 (configuration not stated)	i	nt	nt	i	nt	nt
O=C(CSc1nnnn1-c1ccc(F)cc1)c1ccc(O)c(O)c1	12	i	i	i	31	17
Clc1ccc2oc(-c3ccccc3)cc(=NCCCN3CCOCC3)c2c1	9.4	i	i	i	51.4	21.7
COc1ccc(N(CC(=O)NN=C2CCN(C)CC2)S(=O)(=O)c2ccccc2)c(OC)c1	i	i	nt	i	nt	nt
CC(=O)Nc1cccc(NC(=O)CSc2ncc(C(=O)Nc3ccc(F)cc3)c(=O)n2C)c1	i	i	i	i	nt	nt
C[C@@H]1CN([C@@H](C)CO)C(=O)c2cc(-c3cccc(C#N)c3)cnc2O[C@@H]1CN(C)Cc1ccc(F)cc1	nt	nt	i	i	nt	nt
CC(C)CC#Cc1ccc2c(c1)O[C@@H](CN(C)Cc1cccc(F)c1)[C@@H](C)CN([C@H](C)CO)S2(=O)=O	nt	nt	i	i	nt	nt
O=C(C[C@H]1C=C[C@@H](NC(=O)Nc2cc(F)ccc2F)[C@H](CO)O1)NCc1ccncn1	nt	nt	i	i	nt	nt
Cc1cc(C)cc(-n2c(SC(C)C(=O)NCc3ccc4c(c3)OCO4)nc3ccccc3c2=O)c1 (configuration not stated)	8.7	i	i	nt	24	8.2
Cc1ccc2nc3ccc(N4CCN(C)CC4)nn3c(=O)c2c1	8.2	nt	nt	nt	115.6	34.4
CNc1nc(Nc2ccc(Br)cc2)nc(N)c1[N+](=O)[O-]	9.1	i	i	50	91	42
CNC[C@H]1Oc2ncc(-c3cccc(C(=O)N(C)C)c3)cc2C(=O)N([C@H](C)CO)C[C@H]1C	nt	nt	i	i	nt	nt
CCNC(=O)[C@@H]1[C@@H](CO)[C@@H]2Cn3c(ccc(C4=CCCC4)c3=O)[C@H]1N2Cc1cccnc1	nt	nt	i	i	nt	nt
CN(C)c1ccc(/C=N/NC(=O)Cn2nnc3ccccc32)cc1	i	i	i	i	nt	nt
CC(C)NC(=O)N(C)C[C@@H]1Oc2ncc(-c3ccccc3F)cc2C(=O)N([C@@H](C)CO)C[C@H]1C	nt	nt	i	i	nt	nt
Nc1nc2ccccc2cc1-c1cccs1	7.8	i	i	i	90	34
COc1cccc2sc(NNC(=O)C3=COCCO3)nc12	8.2	i	i	i	86	33
CC(=O)c1ccc(OCC(=O)Nc2ccccc2C(=O)NC2CC2)cc1	i	i	i	i	nt	nt
COCc1nc2oc3ccc(C)cc3c(=O)c2cc1C(=O)OC	7.9	i	i	i	119	47
O=C(CSc1nc2ccccc2o1)NC1CCCC1	7.6	i	i	i	i	i
C=CCOc1ccc2c(c1)C(=NO)c1cc(OCC=C)ccc1-2	8.0	i	nt	i	32	20
CNC[C@@H]1Oc2c(NC(=O)Nc3ccc(OC)cc3)cccc2C(=O)N([C@H](C)CO)C[C@H]1C	nt	nt	i	i	nt	nt
SMILES	FXN GAA850 act	CaV13 FRET inh	Xi reactivation	GSIS activator	GAA30 FXN cntr	GAA850 confirm
CCC(=O)Nc1cccc(NC(=S)NC(=O)c2cc3ccccc3o2)c1	8.0	i	i	i	106.2	34.3
CCN(Cc1ccc(OC)c(F)c1)C(=O)c1cc2ccccc2o1	8.5	i	i	i	34	17
CCC(=O)N1CC(=O)N2[C@H](CO)[C@@H](c3ccc(C#CC4CCCCC4)cc3)[C@H]2C1	nt	nt	i	i	nt	nt
CCCNC(=O)c1oc2ccc3c(c2c1C)C=CC(C)(C)O3	10	i	i	nt	91	41
COc1ccc(NC(=O)Nc2ccc3c(c2)[C@@H]2C[C@@H](CC(=O)NC4CCCC4)O[C@@H](CO)[C@@H]2O3)cc1	nt	nt	i	i	nt	nt
CCC(=O)Nc1ccc(NC(=S)NC(=O)c2cc3ccccc3o2)cc1	i	i	i	i	nt	nt
C[C@H]1CN([C@@H](C)CO)C(=O)Cc2cc(NS(=O)(=O)c3cn(C)cn3)ccc2O[C@H]1CN(C)Cc1ccc(C(=O)Nc2ccccc2N)cc1	nt	nt	i	i	nt	nt
Cc1noc(C)c1S(=O)(=O)Nc1ccc2c(c1)CC(=O)N([C@@H](C)CO)C[C@@H](C)[C@H](CN(C)S(=O)(=O)c1c(C)noc1C)O2	nt	nt	i	i	nt	nt
O=C(COC(=O)CCc1c[nH]c2ccccc12)NCc1ccccc1	i	i	i	i	nt	nt
N#Cc1sc2nc(N3CCCCC3)c3c(c2c1N)CCCC3	7.6	i	nt	141	i	17
Cc1ccc(S(=O)(=O)N2CCN(C(=O)c3ccc4c(c3)OCO4)CC2)cc1	i	i	i	i	nt	nt
O=c1[nH]cnc2c1c(-c1ccccc1)cn2-c1ccccc1	i	i	i	i	nt	nt
CCC(=O)N[C@H]1CC[C@H](CC(=O)NCc2ccccc2OC)O[C@H]1CO	nt	nt	i	i	nt	nt
CC(=O)N(C)c1ccc(OCC(O)Cn2c3ccc(Cl)cc3c3cc(Cl)ccc32)cc1 (configuration not stated)	10.1	i	nt	nt	i	11.4
Cc1cc(/C=C2\NC(=S)N(C)C2=O)ccc1N1CCCC1	7.6	i	i	i	107	50
CCCCn1c(/C=N/Nc2nc3ccccc3[nH]2)nc2ccccc21	12	i	i	i	i	i
Cn1ccnc1C(O)c1ccc(OCc2ccccc2)cc1 (configuration not stated)	7.7	nt	nt	nt	58	18
CCC(=O)Nc1cccc(NC(=S)NC(=O)c2ccc(C)cc2)c1	8.2	i	i	i	107.3	33.8
COc1ccc(C(=Cc2ccccc2)C(=O)O)cc1	i	i	i	nt	nt	nt
